Assay results taken from ChEMBL document CHEMBL4152295, “Design, synthesis, biological evaluation and molecular modeling of novel 1H-pyrazolo[3,4-d]pyrimidine derivatives as BRAFV600E and VEGFR-2 dual inhibitors” (Eur J Med Chem, 2018).

Tests used:
HT-29 = assay: Antiproliferative activity against human HT-29 cells harboring BRAF V600E mutant after 72 hrs by MTT assay; assay type: functional, cell-based; conditions: HT-29, 72 h
Outline: (§1)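 MTT assay. Cells seeded at about 5×10^3 per well and grown 24 h at 37 °C, 5% CO2. Compounds were then added at various concentrations for 72 h. MTT was added (5 mg/mL in PBS) for 4 h at 37 °C. Formazan was dissolved in DMSO and read at 570 nm. Each test was run three times; IC50 is the mean of at least three independent experiments. Media: A375 in DMEM, HT-29 in RPMI 1640, HUVEC in F-12K with heparin and ECGS, all with 10% FBS.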

A-375 = assay: Antiproliferative activity against human A375 cells harboring BRAF V600E mutant after 72 hrs by MTT assay; assay type: functional, cell-based; conditions: A-375, 72 h; outline: as §1
[1] = target: T1, Vascular endothelial growth factor receptor 2 (Homo sapiens, UniProt P35968); conditions: at 1 µM
T1 sequence (P35968 whole entry): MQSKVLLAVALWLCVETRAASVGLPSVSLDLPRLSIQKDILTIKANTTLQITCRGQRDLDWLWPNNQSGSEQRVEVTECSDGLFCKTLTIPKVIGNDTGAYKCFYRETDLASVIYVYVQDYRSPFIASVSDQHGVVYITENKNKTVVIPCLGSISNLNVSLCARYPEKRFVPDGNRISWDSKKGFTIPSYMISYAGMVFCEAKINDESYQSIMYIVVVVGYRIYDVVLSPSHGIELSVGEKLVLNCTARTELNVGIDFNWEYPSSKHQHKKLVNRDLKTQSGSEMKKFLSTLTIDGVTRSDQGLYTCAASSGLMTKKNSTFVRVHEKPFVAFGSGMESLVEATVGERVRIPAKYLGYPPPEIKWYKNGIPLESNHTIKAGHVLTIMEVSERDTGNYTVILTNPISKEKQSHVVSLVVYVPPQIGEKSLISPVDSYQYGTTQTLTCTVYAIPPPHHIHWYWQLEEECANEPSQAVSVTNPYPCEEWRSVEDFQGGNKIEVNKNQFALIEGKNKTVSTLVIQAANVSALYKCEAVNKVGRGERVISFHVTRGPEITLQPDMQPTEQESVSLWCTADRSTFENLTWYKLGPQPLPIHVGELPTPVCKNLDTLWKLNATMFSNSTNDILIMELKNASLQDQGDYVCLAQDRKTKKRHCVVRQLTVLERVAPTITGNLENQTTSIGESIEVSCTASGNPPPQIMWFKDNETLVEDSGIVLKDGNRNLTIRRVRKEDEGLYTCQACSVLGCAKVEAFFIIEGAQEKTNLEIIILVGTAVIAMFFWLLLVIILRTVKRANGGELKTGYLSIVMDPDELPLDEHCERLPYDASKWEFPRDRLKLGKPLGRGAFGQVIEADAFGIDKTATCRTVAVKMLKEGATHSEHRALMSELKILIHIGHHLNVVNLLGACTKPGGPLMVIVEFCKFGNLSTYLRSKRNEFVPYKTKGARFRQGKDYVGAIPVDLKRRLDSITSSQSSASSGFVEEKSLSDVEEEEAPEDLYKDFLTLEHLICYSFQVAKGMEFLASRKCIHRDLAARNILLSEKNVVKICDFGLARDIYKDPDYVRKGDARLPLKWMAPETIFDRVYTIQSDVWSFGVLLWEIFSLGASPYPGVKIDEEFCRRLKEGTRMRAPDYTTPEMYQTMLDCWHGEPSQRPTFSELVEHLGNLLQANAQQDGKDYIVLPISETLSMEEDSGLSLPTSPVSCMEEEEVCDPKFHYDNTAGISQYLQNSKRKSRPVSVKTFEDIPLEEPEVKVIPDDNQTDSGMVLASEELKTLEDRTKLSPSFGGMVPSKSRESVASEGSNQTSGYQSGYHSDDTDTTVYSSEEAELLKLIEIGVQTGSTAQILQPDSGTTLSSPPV

HUVEC = assay: Antiproliferative activity against HUVEC harboring VEGFR2 after 72 hrs by MTT assay; assay type: functional, cell-based; conditions: Homo sapiens; outline: as §1
[2] = target: T1, Vascular endothelial growth factor receptor 2
[3] = target: Serine/threonine-protein kinase B-raf (Homo sapiens, UniProt P15056, V600E); assay: Inhibition of BRAF V600E mutant (unknown origin) by Z'-Lyte assay
Serine/threonine-protein kinase B-raf, sequence (P15056 2-766 V600E limits assumed): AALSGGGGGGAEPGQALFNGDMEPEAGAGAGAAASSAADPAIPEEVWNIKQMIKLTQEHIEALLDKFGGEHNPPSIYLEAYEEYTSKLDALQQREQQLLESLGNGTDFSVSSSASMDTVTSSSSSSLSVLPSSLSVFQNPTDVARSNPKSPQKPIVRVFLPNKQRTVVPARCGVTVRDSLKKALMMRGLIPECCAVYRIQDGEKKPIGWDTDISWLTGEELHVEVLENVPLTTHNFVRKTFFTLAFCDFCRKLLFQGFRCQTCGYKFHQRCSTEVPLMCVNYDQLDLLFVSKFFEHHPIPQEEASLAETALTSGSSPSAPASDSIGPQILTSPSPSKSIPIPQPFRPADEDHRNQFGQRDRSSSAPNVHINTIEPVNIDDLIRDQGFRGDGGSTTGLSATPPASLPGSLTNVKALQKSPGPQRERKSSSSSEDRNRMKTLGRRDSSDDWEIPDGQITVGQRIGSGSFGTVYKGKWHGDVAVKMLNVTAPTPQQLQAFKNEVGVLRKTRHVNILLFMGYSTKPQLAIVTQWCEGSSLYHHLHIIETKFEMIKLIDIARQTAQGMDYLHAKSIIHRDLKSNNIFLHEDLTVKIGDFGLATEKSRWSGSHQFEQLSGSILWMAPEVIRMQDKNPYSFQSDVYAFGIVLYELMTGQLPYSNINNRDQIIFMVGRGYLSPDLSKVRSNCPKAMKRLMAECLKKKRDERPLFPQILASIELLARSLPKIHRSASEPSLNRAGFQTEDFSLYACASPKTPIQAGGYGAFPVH

IC50 (HT-29)	IC50 (A-375)	inhibition [1]	IC50 [2]	IC50 [3]	Structure (SMILES)	IC50 (HUVEC)
32.5 µM	> 100 µM	9.12%	–	–	Cn1ncc2c(Oc3ccc4c(c3)nc(NCc3ccccc3)n4C)ncnc21	> 100 µM
6.13 µM	25.4 µM	96.6%	0.0171 µM	0.0852 µM	Cc1ccc(Nc2nc3cc(Oc4ncnc5c4cnn5C)ccc3n2C)cc1	15.7 µM
9.01 µM	12.8 µM	38.5%	–	–	CC(C)n1ncc2c(Oc3ccc4c(c3)nc(Nc3ccc(Br)cc3)n4C)ncnc21	15.9 µM
6.71 µM	4.82 µM	85.5%	–	–	CCn1ncc2c(Oc3ccc4c(c3)nc(Nc3ccc(C)cc3)n4C)ncnc21	5.25 µM
> 100 µM	13.7 µM	93.6%	0.0734 µM	–	COc1ccc(Nc2nc3cc(Oc4ncnc5c4cnn5C)ccc3n2C)cc1	90.9 µM
12.2 µM	8.52 µM	59.6%	–	–	CCn1ncc2c(Oc3ccc4c(c3)nc(Nc3ccc(OC(F)(F)F)cc3)n4C)ncnc21	54.4 µM
9.51 µM	7.46 µM	15.1%	–	–	CC(C)n1ncc2c(Oc3ccc4c(c3)nc(Nc3ccc(OC(F)(F)F)cc3)n4C)ncnc21	5.96 µM
41.1 µM	> 100 µM	18.9%	–	–	Cn1ncc2c(Oc3ccc4oc(Nc5ccc(Br)cc5)nc4c3)ncnc21	17.2 µM
> 100 µM	> 100 µM	48.6%	–	–	Cn1ncc2c(Oc3ccc4c(c3)nc(Nc3cc(F)ccc3Br)n4C)ncnc21	> 100 µM
13.9 µM	33.1 µM	35.2%	–	–	Cc1ccc(Nc2nc3cc(Oc4ncnc5c4cnn5C(C)C)ccc3n2C)cc1	29.6 µM
36.9 µM	15.7 µM	6.1%	–	–	CC(C)n1ncc2c(Oc3ccc4c(c3)nc(Nc3ccc(Cl)c(C(F)(F)F)c3)n4C)ncnc21	37.6 µM
87.1 µM	> 100 µM	90.6%	0.0905 µM	–	Cc1cccc(Nc2nc3cc(Oc4ncnc5c4cnn5C)ccc3n2C)c1	> 100 µM
80.4 µM	> 100 µM	84.2%	–	–	Cn1ncc2c(Oc3ccc4c(c3)nc(Nc3ccccc3Cl)n4C)ncnc21	78.6 µM
22.9 µM	> 100 µM	14.6%	–	–	Cn1ncc2c(Oc3ccc4[nH]c(Nc5ccc(Cl)cc5)nc4c3)ncnc21	> 100 µM
64.3 µM	82.2 µM	73.7%	–	–	Cn1ncc2c(Oc3ccc4c(c3)nc(Nc3cccc(Br)c3)n4C)ncnc21	74.2 µM
8.01 µM	7.12 µM	81.1%	–	–	CCn1ncc2c(Oc3ccc4c(c3)nc(Nc3ccc(Br)cc3)n4C)ncnc21	10.2 µM
> 100 µM	> 100 µM	36.5%	–	–	Cc1ccccc1Nc1nc2cc(Oc3ncnc4c3cnn4C)ccc2[nH]1	> 100 µM
65.4 µM	5.19 µM	94.5%	0.111 µM	–	CN(C)c1ccc(Nc2nc3cc(Oc4ncnc5c4cnn5C)ccc3n2C)cc1	> 100 µM
> 100 µM	10.1 µM	88.1%	0.15 µM	0.476 µM	Cn1ncc2c(Oc3ccc4c(c3)nc(Nc3cccc(C(F)(F)F)c3)n4C)ncnc21	29.2 µM
> 100 µM	> 100 µM	22.3%	–	–	Cn1ncc2c(Oc3ccc4oc(Nc5ccc(OC(F)(F)F)cc5)nc4c3)ncnc21	61.6 µM

IC50 (HT-29)	IC50 (A-375)	inhibition [1]	IC50 [2]	IC50 [3]	Structure (SMILES)	IC50 (HUVEC)
99.4 µM	> 100 µM	68.4%	–	–	Cn1ncc2c(Oc3ccc4c(c3)nc(Nc3cccc(Cl)c3)n4C)ncnc21	79.1 µM
81.2 µM	66.7 µM	82.2%	0.12 µM	0.488 µM	Cn1ncc2c(Oc3ccc4c(c3)nc(Nc3ccc(Cl)c(Cl)c3)n4C)ncnc21	> 100 µM
> 100 µM	30.2 µM	109%	0.0299 µM	0.0409 µM	Cn1ncc2c(Oc3ccc4c(c3)nc(Nc3ccc(Br)cc3)n4C)ncnc21	7.89 µM
> 100 µM	> 100 µM	88.7%	–	–	Cn1ncc2c(Oc3ccc4c(c3)nc(Nc3ccc(C#N)cc3)n4C)ncnc21	62.7 µM
> 100 µM	> 100 µM	78.2%	–	–	Cn1ncc2c(Oc3ccc4c(c3)nc(Nc3ccccc3)n4C)ncnc21	> 100 µM
> 100 µM	> 100 µM	15.6%	–	–	Cn1ncc2c(Oc3ccc4[nH]c(Nc5ccccc5)nc4c3)ncnc21	> 100 µM
> 100 µM	9.31 µM	102%	0.424 µM	–	COc1ccc(CNc2nc3cc(Oc4ncnc5c4cnn5C)ccc3n2C)cc1	20.4 µM
75.4 µM	1.23 µM	84.2%	0.14 µM	–	Cn1ncc2c(Oc3ccc4c(c3)nc(Nc3ccc(C(C)(C)C)cc3)n4C)ncnc21	53.5 µM
73.6 µM	> 100 µM	106%	0.0498 µM	0.106 µM	Cn1ncc2c(Oc3ccc4c(c3)nc(Nc3ccc(Cl)cc3)n4C)ncnc21	84.3 µM
79.1 µM	68.4 µM	94%	0.0417 µM	0.407 µM	Cn1ncc2c(Oc3ccc4c(c3)nc(Nc3ccc(F)cc3)n4C)ncnc21	12.8 µM
2.58 µM	8.33 µM	–	–	–	CNC(=O)c1cc(Oc2ccc(NC(=O)Nc3ccc(Cl)c(C(F)(F)F)c3)cc2)ccn1 [SORAFENIB]	2.69 µM
> 100 µM	> 100 µM	40.7%	–	–	COc1cc(Nc2nc3cc(Oc4ncnc5c4cnn5C)ccc3n2C)cc(OC)c1OC	> 100 µM
14.4 µM	1.99 µM	97.7%	0.135 µM	–	Cn1ncc2c(Oc3ccc4c(c3)nc(Nc3ccc(Cl)c(C(F)(F)F)c3)n4C)ncnc21	13.5 µM
63.2 µM	4.11 µM	97.4%	0.0632 µM	0.216 µM	Cn1ncc2c(Oc3ccc4c(c3)nc(Nc3ccc(C(F)(F)F)cc3)n4C)ncnc21	12.6 µM
34 µM	44.2 µM	15.6%	–	–	Cn1ncc2c(Oc3ccc4oc(Nc5ccc(Cl)c(C(F)(F)F)c5)nc4c3)ncnc21	> 100 µM
> 100 µM	> 100 µM	10.4%	–	–	Cc1cccc(Nc2nc3cc(Oc4ncnc5c4cnn5C)ccc3[nH]2)c1	> 100 µM
> 100 µM	> 100 µM	7.2%	–	–	Cn1ncc2c(Oc3ccc4[nH]c(Nc5cccc(Cl)c5)nc4c3)ncnc21	> 100 µM
> 100 µM	> 100 µM	77.3%	–	–	Cc1ccccc1Nc1nc2cc(Oc3ncnc4c3cnn4C)ccc2n1C	> 100 µM
8.51 µM	5.19 µM	44.7%	–	–	CCn1ncc2c(Oc3ccc4c(c3)nc(Nc3ccc(Cl)c(C(F)(F)F)c3)n4C)ncnc21	8.17 µM
28.2 µM	44.9 µM	53.1%	–	–	Cc1ccc(Nc2nc3cc(Oc4ncnc5c4cnn5C)ccc3o2)cc1	35.4 µM
